Results taken from ChEMBL document CHEMBL1131445, “Evaluation of dynamic polar molecular surface area as predictor of drug absorption: comparison with other computational and experimental predictors” (J Med Chem, 1998).

How the values were obtained:
[1] = Distribution coefficient measured in Octanol/buffer (0.15 M KCl); format: physicochemical
Summary of the method: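 Dual-phase titration at 25 °C: 1–2 mg sample plus 1.0 mL n-octanol in 10–15 mL water with 0.15 M KCl. Acidified to pH 2 (0.5 M HCl), then titrated with 0.5 M KOH to pH 11 under nitrogen. log P came from the pKa–pKa' shift via nonlinear regression of difference curves; log D refers to pH 7.4.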

Homo sapiens = species: Homo sapiens; test: Mono layer permeability of human intestinal Caco-2 cells; format: ADME, cell-based
Summary of the method: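 Caco-2 cells at passage 93–105, seeded on polycarbonate filter inserts (0.45 μm pores) and grown 22–32 days. Drug at 1–2 mM final in HBSS with 25 mM Hepes, pH 7.4, added donor side; 37 °C, low and high stirring. Receiver sampled every 4–40 min for HPLC, under sink conditions. Pc derived from Papp across stirring rates, free of the aqueous boundary layer.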

[2] = Dissociation constant of the compound; format: physicochemical

SMILES | logD [1] | Pc (Homo sapiens) [×10⁻⁶ cm/s] | pKa [2]
C=CCOc1ccccc1OCC(O)CNC(C)C (configuration not stated) [OXPRENOLOL] | 0.08 | 119.6 | 9.5
COCCc1ccc(OCC(O)CNC(C)C)cc1 (configuration not stated) [METOPROLOL] | -0.42 | 91.9 | 
C=CCc1ccccc1OCC(O)CNC(C)C (configuration not stated) [ALPRENOLOL] | 0.85 | 242 | 
CC(C)NCC(O)COc1cccc2[nH]ccc12 (configuration not stated) [PINDOLOL] | -0.55 | 54.7 | 9.7
CCC(=O)Nc1ccc(OCC(O)CNC(C)C)cc1 (configuration not stated) | -1.08 | 6.03 | 9.5
CC(C)NCC(O)COc1ccc(NC=O)cc1 (configuration not stated) | -1.56 | 3.75 | 9.5
CC(=O)Nc1ccc(OCC(O)CNC(C)C)cc1 (configuration not stated) [PRACTOLOL] | -1.31 | 3.46 | 9.5
O=C(NCCNCC(O)COc1ccc(CCOCCOCC2CC2)cc1)N1CCC(O)CC1 (configuration not stated) | -0.1 | 0.104 | 8.5
